Assay results published in PMC3355778 (Frontiers in plant science, 2011).

Key:
Type in all cases: biochemical
CPK1 = target: T1, CPK1 (Arabidopsis thaliana, UniProt Q06850); test: Standard filter-based kinetic assay for kinase activity, CPK1
T1 sequence (Q06850 1-610): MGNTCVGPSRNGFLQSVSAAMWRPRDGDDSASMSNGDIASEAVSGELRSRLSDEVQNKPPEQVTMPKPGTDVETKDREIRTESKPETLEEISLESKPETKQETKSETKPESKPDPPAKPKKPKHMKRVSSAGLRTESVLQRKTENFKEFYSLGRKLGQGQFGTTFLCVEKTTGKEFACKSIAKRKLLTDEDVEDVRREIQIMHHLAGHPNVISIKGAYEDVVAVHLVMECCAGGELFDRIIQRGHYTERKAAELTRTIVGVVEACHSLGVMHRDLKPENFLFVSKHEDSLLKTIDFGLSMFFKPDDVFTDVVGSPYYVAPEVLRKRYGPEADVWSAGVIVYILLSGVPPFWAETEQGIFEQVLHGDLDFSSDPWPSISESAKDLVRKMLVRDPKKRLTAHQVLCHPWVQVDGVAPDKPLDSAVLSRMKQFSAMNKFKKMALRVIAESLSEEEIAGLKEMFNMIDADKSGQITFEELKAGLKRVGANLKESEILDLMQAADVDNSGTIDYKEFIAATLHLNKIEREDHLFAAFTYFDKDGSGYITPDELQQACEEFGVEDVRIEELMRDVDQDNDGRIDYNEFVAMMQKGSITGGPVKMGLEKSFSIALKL
Summary of the method: (§1)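 Recombinant Arabidopsis CPK, GST-N/6xHis-C fusion, affinity-purified. Reactions used 1 ng/µL kinase and 0.1 mg/mL BSA in Ca²⁺/EGTA-buffered kinase buffer (1.1 mM CaCl₂, 1 mM EGTA). Peptide substrate was 0–200 µM. Started with 50 µM ATP plus 0.375 µCi [γ-³³P]ATP, 12 min at RT. Aliquots went onto P81 paper, were washed in 75 mM phosphoric acid, and counted by scintillation. kcat is in nmol P/min/mg enzyme; KM by Lineweaver–Burk.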

CPK10 = target: T2, CPK10 (Arabidopsis thaliana, UniProt Q9M9V8); test: Standard filter-based kinetic assay for kinase activity, CPK10
T2 sequence (Q9M9V8 1-545): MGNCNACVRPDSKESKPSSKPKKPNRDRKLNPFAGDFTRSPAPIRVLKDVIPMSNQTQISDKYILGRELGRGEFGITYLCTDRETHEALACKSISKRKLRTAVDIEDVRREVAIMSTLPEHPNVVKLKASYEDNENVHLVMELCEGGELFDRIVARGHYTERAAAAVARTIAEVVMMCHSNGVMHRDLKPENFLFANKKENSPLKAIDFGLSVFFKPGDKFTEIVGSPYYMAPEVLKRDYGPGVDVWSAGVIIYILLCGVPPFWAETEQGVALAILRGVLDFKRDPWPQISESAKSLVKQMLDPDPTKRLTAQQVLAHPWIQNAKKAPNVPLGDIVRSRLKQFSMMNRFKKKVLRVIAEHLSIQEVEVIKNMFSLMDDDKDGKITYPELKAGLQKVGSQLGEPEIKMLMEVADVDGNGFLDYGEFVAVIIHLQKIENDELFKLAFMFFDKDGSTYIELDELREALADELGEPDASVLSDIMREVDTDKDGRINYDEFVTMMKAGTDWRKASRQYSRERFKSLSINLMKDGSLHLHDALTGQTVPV
Summary of the method: as §1

CPK34 = CPK34 (Arabidopsis thaliana, UniProt Q3E9C0); test: Standard filter-based kinetic assay for kinase activity, CPK34
Chain of CPK34 (Q3E9C0 whole entry): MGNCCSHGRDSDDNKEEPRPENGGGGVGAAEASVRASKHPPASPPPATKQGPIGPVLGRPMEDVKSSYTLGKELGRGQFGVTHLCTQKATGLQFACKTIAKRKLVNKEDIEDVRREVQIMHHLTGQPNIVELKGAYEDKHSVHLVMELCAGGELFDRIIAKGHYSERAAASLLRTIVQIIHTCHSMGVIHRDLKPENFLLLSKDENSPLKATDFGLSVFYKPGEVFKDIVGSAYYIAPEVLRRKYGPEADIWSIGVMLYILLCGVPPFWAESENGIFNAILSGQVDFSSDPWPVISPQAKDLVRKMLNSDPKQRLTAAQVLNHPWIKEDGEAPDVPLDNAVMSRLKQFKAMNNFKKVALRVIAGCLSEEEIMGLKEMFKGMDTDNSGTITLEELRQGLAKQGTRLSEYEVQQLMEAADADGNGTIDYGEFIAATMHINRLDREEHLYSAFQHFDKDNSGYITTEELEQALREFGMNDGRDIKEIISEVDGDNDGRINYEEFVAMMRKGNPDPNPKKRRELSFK
Summary of the method: as §1

CPK16 = target: T3, CPK16 (Arabidopsis thaliana, UniProt Q7XJR9); test: Standard filter-based kinetic assay for kinase activity, CPK16
T3 sequence (Q7XJR9 1-571): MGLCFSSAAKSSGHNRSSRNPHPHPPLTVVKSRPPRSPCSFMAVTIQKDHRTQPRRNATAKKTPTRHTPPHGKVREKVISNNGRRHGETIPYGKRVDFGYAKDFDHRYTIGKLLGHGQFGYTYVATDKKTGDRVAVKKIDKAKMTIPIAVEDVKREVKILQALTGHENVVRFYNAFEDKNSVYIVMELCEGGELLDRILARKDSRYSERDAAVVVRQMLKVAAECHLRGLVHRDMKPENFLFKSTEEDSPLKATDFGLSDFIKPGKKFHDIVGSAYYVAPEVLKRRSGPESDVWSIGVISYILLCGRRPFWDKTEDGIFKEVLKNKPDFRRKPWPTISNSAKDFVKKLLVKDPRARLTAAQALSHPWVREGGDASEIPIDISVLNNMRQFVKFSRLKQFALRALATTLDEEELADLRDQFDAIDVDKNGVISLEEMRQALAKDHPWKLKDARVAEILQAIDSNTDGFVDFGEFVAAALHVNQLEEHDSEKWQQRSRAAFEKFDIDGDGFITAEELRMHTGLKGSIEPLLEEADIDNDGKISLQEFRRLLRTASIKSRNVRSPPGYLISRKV

[1] = Table 5, independent reaction 1 (first value in cell)
[2] = Table 5, independent reaction 2 (second value in cell)
[3] = Table 4, independent reaction 1 (first value in cell)
[4] = Table 4, independent reaction 2 (second value in cell)

| Substance | kcat, CPK1 (CPK1; [1]) | kcat, CPK1 (CPK1; [2]) | kcat, CPK10 (CPK10; [1]) | kcat, CPK10 (CPK10; [2]) | Kcat, CPK34 (CPK34; [1]) | Kcat, CPK34 (CPK34; [2]) | Kcat, CPK16 (CPK16; [3]) | Kcat, CPK16 (CPK16; [4]) | Kcat, CPK34 (CPK34; [3]) | Kcat, CPK34 (CPK34; [4]) |
| --- | --- | --- | --- | --- | --- | --- | --- | --- | --- | --- |
| PLARTLSVAGLPGKK [ach-393, Syntide-2, reference compound] | 362 nmol phosphate incorporated/min/mg enzyme | 482 nmol phosphate incorporated/min/mg enzyme | 252 nmol phosphate incorporated/min/mg enzyme | 217 nmol phosphate incorporated/min/mg enzyme | 155 nmol phosphate incorporated/min/mg enzyme | 225 nmol phosphate incorporated/min/mg enzyme |  |  |  |  |
| RYRRMERTSSMPRAS [jfh-097] |  |  |  |  |  |  | 3734 nmol phosphate incorporated/min/mg CPK | 2677 nmol phosphate incorporated/min/mg CPK | 502 nmol phosphate incorporated/min/mg CPK | 718 nmol phosphate incorporated/min/mg CPK |
| VKIISRIF[S]QRSFRR [jfh-515] |  |  |  |  |  |  | 5114 nmol phosphate incorporated/min/mg CPK | 4854 nmol phosphate incorporated/min/mg CPK | 223 nmol phosphate incorporated/min/mg CPK | 231 nmol phosphate incorporated/min/mg CPK |
| KRFSFKKSFKLSGFSFKK [ach-400, reference compound] |  |  |  |  |  |  | 1795 nmol phosphate incorporated/min/mg CPK | 1429 nmol phosphate incorporated/min/mg CPK | 398 nmol phosphate incorporated/min/mg CPK | 541 nmol phosphate incorporated/min/mg CPK |
| aDFLKRLLSaGMNPN [jfh-597] | 5790 nmol phosphate incorporated/min/mg enzyme | 5900 nmol phosphate incorporated/min/mg enzyme | 1264 nmol phosphate incorporated/min/mg enzyme | 1639 nmol phosphate incorporated/min/mg enzyme | 475 nmol phosphate incorporated/min/mg enzyme | 614 nmol phosphate incorporated/min/mg enzyme |  |  |  |  |
